Measured values gathered from unrelated publications.
Target: Phosphatidylinositol 3-kinase C2 domain-containing subunit gamma (PIK3C2G, Homo sapiens, UniProt O75747)
Sequence (O75747 1-1486, as in one of the studies): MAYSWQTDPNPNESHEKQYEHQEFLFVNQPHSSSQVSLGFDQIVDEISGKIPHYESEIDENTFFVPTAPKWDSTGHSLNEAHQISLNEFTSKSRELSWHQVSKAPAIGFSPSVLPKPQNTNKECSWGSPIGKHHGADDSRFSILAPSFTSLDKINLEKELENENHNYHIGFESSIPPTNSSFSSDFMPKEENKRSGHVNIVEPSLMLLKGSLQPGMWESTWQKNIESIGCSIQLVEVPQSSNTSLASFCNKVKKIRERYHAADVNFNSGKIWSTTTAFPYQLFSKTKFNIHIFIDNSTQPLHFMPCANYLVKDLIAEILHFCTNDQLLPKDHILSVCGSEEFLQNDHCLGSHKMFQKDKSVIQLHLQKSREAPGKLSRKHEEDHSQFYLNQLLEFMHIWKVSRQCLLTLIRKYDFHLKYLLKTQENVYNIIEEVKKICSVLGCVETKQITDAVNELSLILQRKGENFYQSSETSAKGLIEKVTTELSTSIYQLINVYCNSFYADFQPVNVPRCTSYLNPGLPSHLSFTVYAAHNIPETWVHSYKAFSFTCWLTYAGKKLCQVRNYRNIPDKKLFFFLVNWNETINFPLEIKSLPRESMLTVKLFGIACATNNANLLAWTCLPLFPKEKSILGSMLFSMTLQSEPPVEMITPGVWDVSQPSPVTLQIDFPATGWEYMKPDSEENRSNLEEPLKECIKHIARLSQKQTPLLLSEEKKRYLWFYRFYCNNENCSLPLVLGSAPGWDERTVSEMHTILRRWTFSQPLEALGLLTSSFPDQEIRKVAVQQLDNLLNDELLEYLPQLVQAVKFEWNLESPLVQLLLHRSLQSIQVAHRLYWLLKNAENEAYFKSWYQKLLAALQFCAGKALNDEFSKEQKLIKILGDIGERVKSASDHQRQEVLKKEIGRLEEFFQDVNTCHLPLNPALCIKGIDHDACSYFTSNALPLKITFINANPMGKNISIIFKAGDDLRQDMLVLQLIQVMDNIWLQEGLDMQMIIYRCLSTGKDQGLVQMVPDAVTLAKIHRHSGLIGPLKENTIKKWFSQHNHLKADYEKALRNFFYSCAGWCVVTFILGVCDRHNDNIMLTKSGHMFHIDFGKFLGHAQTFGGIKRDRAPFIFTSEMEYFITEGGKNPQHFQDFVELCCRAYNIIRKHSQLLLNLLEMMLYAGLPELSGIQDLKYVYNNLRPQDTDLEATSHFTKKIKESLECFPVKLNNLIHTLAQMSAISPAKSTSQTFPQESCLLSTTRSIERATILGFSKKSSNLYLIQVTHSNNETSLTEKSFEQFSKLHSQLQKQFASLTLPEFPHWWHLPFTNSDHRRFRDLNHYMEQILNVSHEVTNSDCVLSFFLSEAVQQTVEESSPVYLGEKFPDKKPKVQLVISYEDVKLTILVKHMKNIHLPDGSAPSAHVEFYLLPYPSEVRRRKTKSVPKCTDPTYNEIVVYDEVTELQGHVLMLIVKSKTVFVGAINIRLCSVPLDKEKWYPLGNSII

O=C(NCCCN1CCOCC1)c1ccc(Nc2ncc(Cl)c(-c3ccc(Cl)s3)n2)cc1 — remaining binding (binding, competition with immobilised ligand; 1 µM): 100%
FC(F)(F)Oc1cccc(-c2cnc3ccc(-c4ccncc4)nn23)c1 — remaining binding (cell-free assay, competition with immobilised ligand; 5 µM): 34%
CN(C)c1nccc(-c2cnn3ncccc23)n1 — remaining binding (binding; 1 µM): 100%
CC(=O)N1CCC(c2ccc(C(=O)NC3=NCCN3)cc2C(F)(F)F)CC1 — remaining binding (cell-free assay, competition with immobilised ligand; 1 µM): 85%
O=C(Nc1c[nH]nc1C(=O)NC1CCNCC1)c1cc(F)cc(F)c1 — remaining binding (binding, competition with immobilised ligand; 1 µM): 100%
Nc1ncc2c(n1)-c1c([nH]c3ccc(C#CC4CC4)cc13)CCCC2 — remaining binding (binding, competition with immobilised ligand; 1 µM): 92%
CN(C)c1nccc(-c2cnc3ncccn23)n1 — remaining binding (binding; 1 µM): 51%
COc1ncc2cc3ccccc3nc2c1C#N — remaining binding (cell-free assay, competition with immobilised ligand; 5 µM): 84%
N#CC1(c2ccccn2)CCN(Cc2cc(C(=O)N3CCCC3)c(=O)n3ccccc23)CC1 — remaining binding (cell-free assay, competition with immobilised ligand; 1 µM): 73%
C=CC(=O)N1CCC(C(=O)NCC(=O)N2CCN(c3nc(-c4cnc(N)nc4C(F)F)nc(N4CCOCC4)n3)CC2)CC1 — remaining binding (binding, competition with immobilised ligand; 1 µM): 16%
N[C@@H]1CCN(c2nccc(-c3cnn4ncccc34)n2)C1 — remaining binding (binding; 1 µM): 100%
Cc1nc(C2CCN(C(=O)c3ccc(OC(F)(F)F)cc3N)CC2)c2ncc(N3CCN(C)CC3)cc2n1 — remaining binding (cell-free assay, competition with immobilised ligand; 1 µM): 100%
O=C(c1ccc(Nc2nccc(-c3cc4ccccc4s3)n2)cc1)N1CCC(N2CCCC2)CC1 — remaining binding (binding, competition with immobilised ligand; 1 µM): 100%
CNC(=O)c1ccc(Nc2ncc(C(F)(F)F)c(NCc3nccnc3N(C)S(C)(=O)=O)n2)cc1 — remaining binding (cell-free assay, competition with immobilised ligand; 0.1 µM): 92%
COc1cnc(Nc2cccc(S(N)(=O)=O)c2)nc1N1CCN(c2ccccc2)C(=O)C1 — remaining binding (binding, competition with immobilised ligand; 1 µM): 54%
CNCc1ccccc1-c1csc([C@@H](C)Nc2nc(C)nc3cc(OC)c(OC)cc23)c1 — remaining binding (cell-free assay, competition with immobilised ligand; 1 µM): 59%
CN(c1nccc(-c2cnn3ncccc23)n1)C1CC1 — remaining binding (binding; 1 µM): 99%
COc1ccc2c(O[C@@H]3C[C@H]4C(=O)N[C@]5(C(=O)O)CC5/C=C\CCCCC[C@H](NC(=O)OC5CCCC5)C(=O)N4C3)cc(-c3csc(NC(=O)C(C)C)n3)nc2c1C (some centres unmarked) — remaining binding (cell-free assay, competition with immobilised ligand; 1 µM): 86%
CN(C)c1ncc(F)c(-c2cnn3ncccc23)n1 — remaining binding (binding; 1 µM): 56%
O=C(NCCCN1CCOCC1)c1ccc(Nc2nccc(-c3cc4ccccc4s3)n2)cc1 — remaining binding (binding, competition with immobilised ligand; 1 µM): 68%
